One data set relates to XO. The note with it: cited from earlier work.
Data set [1] relates to Neuro-2A neuroblastoma cells. Kind of data set: MTT cell viability assay under Aβ-induced cytotoxicity. To be noted: Neuro-2A cells exposed to Aβ. It is filed as cell-based, Murine. The essentials:
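Neuro-2A cells grown in DMEM with 10% FBS and penicillin-streptomycin at 37°C, 5% CO2. Cells briefly trypsinised, seeded at 2,000–4,000 cells/mL, and rested 6 h. Aβ25–35 (from 833 µM solution), test compound (from 250 µM solution) and MTT were added together for 6 h. Extraction buffer (acetic acid/SDS in DMF/water, pH 4.7) was then added, with 6 h shaking in the dark at 37°C. A570 was expressed relative to an Aβ-free control.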

For data set [2] the following is noted: ref [74]; cited from earlier work.

Entries after “also recorded” stand apart in the source; their conditions may differ.

Usually IC50 stands for the point on the concentration scale where inhibition reaches its midpoint. Consider `Oc1ncnc2[nH]ncc12` [Allopurinol], for which the IC50 in the data set with XO (read-out: IC50 (XO inhibition), ref [6]) is 0.2 to 50 µM.

As to `O=C(/C=C/c1ccc(O)c(O)c1)c1cccc(O)c1` [Compound 8, (E)-3-(3,4-dihydroxyphenyl)-1-(3-hydroxyphenyl)prop-2-en-1-one], the “protection of cells against Aβ/ROS-induced stress (in words)” value (“protection of cells” below) in data set [1] is recorded as “only modest protection”. The same measure, in the same setting: under `O=C(/C=C/c1ccc(O)c(O)c1)c1ccc(O)cc1` [Compound 9, (E)-3-(3,4-dihydroxyphenyl)-1-(4-hydroxyphenyl)prop-2-en-1-one] stands “increased cell viability at a modest but noticeable level”. On the same count and under the same terms, under `O=C(/C=C/c1cccc(O)c1)c1ccc(O)cc1O` [Compound 10, (E)-1-(2,4-dihydroxyphenyl)-3-(3-hydroxyphenyl)prop-2-en-1-one] stands “poor rescue compound”; under `O=C(/C=C/c1ccc(O)c(O)c1)c1c(O)cccc1O` [Compound 11, (E)-1-(2,6-dihydroxyphenyl)-3-(3,4-dihydroxyphenyl)prop-2-en-1-one], “increased cell viability at a modest but noticeable level”; under `O=C(/C=C/c1ccc(O)c(O)c1)c1cc(O)ccc1O` [Compound 12, (E)-1-(2,5-dihydroxyphenyl)-3-(3,4-dihydroxyphenyl)prop-2-en-1-one], “good rescue properties; also recorded: increased cell viability at a modest but noticeable level”.

In the case of `O=C(/C=C/c1ccc(O)c(O)c1)c1ccc(O)c(O)c1` [Compound 13, (E)-1,3-bis(3,4-dihydroxyphenyl)prop-2-en-1-one], the “protection of cells” value in data set [1] is listed as “increased cell viability at a modest but noticeable level”.

On to `O=C(/C=C/c1ccc(O)c(O)c1)c1cc(O)cc(O)c1` [Compound 14, (E)-3-(3,4-dihydroxyphenyl)-1-(3,5-dihydroxyphenyl)prop-2-en-1-one], for which the “protection of cells” value in data set [1] is recorded as “increased cell viability at a modest but noticeable level”. The same measure, in the same setting: under `O=C(/C=C/c1ccc(O)c(O)c1)c1ccc(O)cc1O` [Compound 15, (E)-1-(2,4-dihydroxyphenyl)-3-(3,4-dihydroxyphenyl)prop-2-en-1-one] stands “best level of protection”. Regarding `O=C(/C=C/c1cccc(O)c1O)c1ccc(O)c(O)c1` [Compound 16, (E)-3-(2,3-dihydroxyphenyl)-1-(3,4-dihydroxyphenyl)prop-2-en-1-one], the “protection of cells” value in data set [1] is listed as “increased cell viability at a modest but noticeable level”. For `O=C(/C=C/c1cc(O)ccc1O)c1ccc(O)c(O)c1` [Compound 17, (E)-3-(2,5-dihydroxyphenyl)-1-(3,4-dihydroxyphenyl)prop-2-en-1-one], the “protection of cells” value in data set [1] is “best level of protection”. On the same count and under the same terms, under `O=C(/C=C/c1ccc(O)c(O)c1)c1ccc(O)c(O)c1O` [Compound 18, (E)-3-(3,4-dihydroxyphenyl)-1-(2,3,4-trihydroxyphenyl)prop-2-en-1-one] stands “best level of protection”; under `O=C(/C=C/c1ccc(O)c(O)c1O)c1ccc(O)c(O)c1` [Compound 19, (E)-1-(3,4-dihydroxyphenyl)-3-(2,3,4-trihydroxyphenyl)prop-2-en-1-one], “increased cell viability at a modest but noticeable level”; under `O=C(/C=C/c1ccc(O)c(O)c1O)c1ccc(O)c(O)c1O` [Compound 20, (E)-1,3-bis(2,3,4-trihydroxyphenyl)prop-2-en-1-one], “best level of protection”. In the case of `Oc1ccccc1O` [catechol], the standard reduction potential in data set [2] is 530 mV. On to `Cc1nc(-c2ccc(OCC(C)C)c(C#N)c2)sc1C(=O)O` [febuxostat], for which, in the data set on XO (ref [16]), the “potency (XO inhibition)” value is “subnanomolar range”. For `Oc1ccc(O)cc1` [hydroquinone], the standard reduction potential in data set [2] is given as 459 mV. Take `Oc1cccc(O)c1` [resorcinol]: the standard reduction potential in data set [2] is reported as 720 mV.

The values are drawn from PMC4738094 (Bioorganic & medicinal chemistry, 2015).
